Results from ChEMBL document CHEMBL1121802, “Imine analogues of tricyclic antidepressants” (1981).

Experiments:
Assay type in all cases: functional
[1] = tested on: Mus musculus; assay: The effect on 24-hour mortality in mice following oral administration
[2] = tested on: Mus musculus; assay: The effect on ataxia in mice following oral administration
Procedure, shortened: (§1)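 Observed at 0.5, 2, 5 and 24 h for ataxia (abnormal gait/imprecise movement), pupil diameter (dissecting microscope, 20×, micrometer), excitement (spontaneous running/jumping) and electroshock protection (corneal electrodes at 2 and 5 h). ED50 by Thompson method.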

[3] = tested on: Mus musculus; assay: Antidepressant activity by determining the reversal of tetrabenazine-induced ptosis upon oral administration
Procedure, shortened: (§2)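 Mice given test drug orally; 30 min later challenged with tetrabenazine (methanesulfonate) 32 mg/kg ip in 0.05 M KCl pH 2.0. Scored 1 h after test drug for exploratory activity and ptosis; ptosis antagonism = lid closure <50% in both eyes exactly 2 s after placing mouse facing observer. ED50 calculated by Thompson method.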

[4] = tested on: Mus musculus; assay: Compound was tested for antidepressant activity by determining the decreased exploratory activity in mice upon oral administration; procedure, shortened: as §2
[5] = tested on: Mus musculus; assay: The effect on electroshock protection in mice following oral administration; procedure, shortened: as §1
[6] = tested on: Mus musculus; assay: The effect on excitement was measured in mice following oral administration; procedure, shortened: as §1
[7] = tested on: Mus musculus; assay: Effect on pupil dilation was measured in mice upon oral administration; procedure, shortened: as §1
[8] = tested on: Mus musculus; assay: Compound was tested for antidepressant activity by determining the decreased exploratory activity in mice upon oral administration; 2.6-28; procedure, shortened: as §2
[9] = tested on: Mus musculus; assay: Compound was tested for antidepressant activity by determining the reversal of tetrabenazine-induced ptosis upon oral administration; 5.8-15.6; procedure, shortened: as §2
[10] = tested on: Mus musculus; assay: Compound was tested for antidepressant activity by determining the reversal of tetrabenazine-induced ptosis upon oral administration; 48-203; procedure, shortened: as §2
[11] = tested on: Mus musculus; assay: Antidepressant activity by determining the decreased exploratory activity in mice upon oral administration; procedure, shortened: as §2
[12] = tested on: Mus musculus; assay: Compound was tested for antidepressant activity by determining the reversal of tetrabenazine-induced ptosis upon oral administration; 2.0-3.1; procedure, shortened: as §2
[13] = tested on: Mus musculus; assay: Compound was tested for antidepressant activity by determining the decreased exploratory activity in mice upon oral administration; 4.2-9.7; procedure, shortened: as §2
[14] = tested on: Mus musculus; assay: Compound was tested for antidepressant activity by determining the reversal of tetrabenazine-induced ptosis upon oral administration; 6-20; procedure, shortened: as §2
[15] = tested on: Mus musculus; assay: Compound was tested for antidepressant activity by determining the decreased exploratory activity in mice upon oral administration; 8-58; procedure, shortened: as §2
[16] = tested on: Mus musculus; assay: Compound was tested for antidepressant activity by determining the reversal of tetrabenazine-induced ptosis upon oral administration; 37-170; procedure, shortened: as §2
[17] = tested on: Mus musculus; assay: Compound was tested for antidepressant activity by determining the reversal of tetrabenazine-induced ptosis upon oral administration; 3.0-73; procedure, shortened: as §2
[18] = tested on: Mus musculus; assay: Compound was tested for antidepressant activity by determining the decreased exploratory activity in mice upon oral administration; 20-36; procedure, shortened: as §2
[19] = tested on: Mus musculus; assay: Compound was tested for antidepressant activity by determining the reversal of tetrabenazine-induced ptosis upon oral administration; 11-29; procedure, shortened: as §2
[20] = tested on: Mus musculus; assay: compound was tested for antidepressant activity by determining the decreased exploratory activity in mice upon oral administration; […]
Procedure, shortened: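 Mice got the test drug, then 30 min later tetrabenazine (as methanesulfonate) 32 mg/kg ip, dissolved in 0.20 mL of 0.05 M KCl at pH 2.0. One hour after test drug (30 min after tetrabenazine), animals were scored for exploratory activity and ptosis. Reversal of the tetrabenazine-induced decrease in exploration was the read-out.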

Structure (SMILES)	ED50 [1] [mg/kg]	ED50 [2] [mg/kg]	ED50 [3] [mg/kg]	ED50 [5] [mg/kg]	ED50 [6] [mg/kg]	ED50 [7] [mg/kg]	ED50 [11] [mg/kg]	also measured
NCCCNC1c2ccccc2CCc2ccccc21	200	60	> 125	> 324	> 324	60	–	ED50 [4]: > 125 mg/kg
CNCCN=C1c2ccccc2CCc2ccccc21	200	36	< 5	> 324	> 324	60	–	ED50 [8]: 8.5 mg/kg
CN(C)CCCN=c1c2ccccc2ccc2ccccc12	–	20	–	> 324	36	7	–	ED50 [9]: 9.5 mg/kg; ED50 [4]: > 125 mg/kg
CN(C)CCC/N=C1\c2ccccc2COc2ccccc21	200	20	–	> 324	> 324	20	> 125	ED50 [10]: 99 mg/kg
CN(C)CCN=c1c2ccccc2ccc2ccccc12	36	4	–	> 324	7	4	–	ED50 [12]: 2.5 mg/kg; ED50 [13]: 6.4 mg/kg
CCNCCN=C1c2ccccc2CCc2ccccc21	36	20	> 125	60	> 324	20	> 125	–
CN(C)CCN=c1c2ccccc2sc2ccccc12	300	60	–	> 324	> 324	36	–	ED50 [14]: 11 mg/kg; ED50 [15]: 22 mg/kg
CCN(CC)CCN=C1c2ccccc2CCc2ccccc21	60	20	> 125	200	> 324	36	36	–
c1ccc2c(c1)C(=NCCN1CCOCC1)c1ccccc1C1CC21 (stereo unspecified)	> 324	200	–	> 324	> 324	> 324	> 125	ED50 [16]: 79 mg/kg
CN(C)CCN=C1c2ccccc2C2C(c3ccccc31)C2(Cl)Cl (stereo unspecified)	> 324	200	> 125	> 324	> 324	> 324	> 125	–
CN(C)CCCN=C(c1ccccc1)c1ccccc1	200	60	> 125	> 324	> 324	> 324	> 125	–
CN(C)CCN=C1c2ccccc2C(C)(C)c2ccccc21	200	36	> 125	> 324	> 324	> 324	> 125	–
CN(C)CCN=C1c2ccccc2C2C(Cl)C2c2ccccc21 (stereo unspecified)	> 324	200	> 125	> 324	> 324	200	> 125	–
CN(C)CC/N=C1\c2ccccc2CSc2ccccc21	60	20	–	> 324	> 324	20	–	ED50 [17]: 47 mg/kg; ED50 [18]: 27 mg/kg
NCCN=C1c2ccccc2CCc2ccccc21	200	100	–	200	> 324	200	–	ED50 [19]: 18 mg/kg; ED50 [20]: 56 mg/kg
CN(C)CCCN=c1c2ccccc2oc2ccccc12	300	60	> 125	> 324	> 324	> 324	> 125	–
